Results on seven compounds are retold here after article PMC11484934 (Nature Communications, 2024).

pEC50, pIC50, pKd: −log10 of the molar value.

In data set [1] the target is recombinant human GAPDH (Homo sapiens, UniProt P04406). The data set is described as follows: Thermal shift assay with purified recombinant protein. In kind it is binding. The conditions noted are these: FBP vs H2O, CBB staining. Put shortly: (§1)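 Purified recombinant human protein (0.2 μg/μL) was treated with test compound or H2O for 30 min at 25 °C. It was split into six aliquots, each heated in parallel for 3 min at its set temperature, then spun 20,000 g for 20 min at 4 °C. Supernatants were run on SDS-PAGE and stained with Coomassie blue.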

The target in data set [2] is T1, PMM2 (Homo sapiens, UniProt O15305).
T1 sequence (O15305 1-246): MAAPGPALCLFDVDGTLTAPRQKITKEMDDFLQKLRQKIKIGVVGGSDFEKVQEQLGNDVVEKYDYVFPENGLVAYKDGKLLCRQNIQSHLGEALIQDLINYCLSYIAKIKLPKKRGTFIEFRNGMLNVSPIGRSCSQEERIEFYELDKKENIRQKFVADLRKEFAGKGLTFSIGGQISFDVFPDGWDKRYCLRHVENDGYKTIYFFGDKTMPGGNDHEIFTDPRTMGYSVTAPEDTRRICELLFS
The description is as above. The conditions noted are these: recombinant human PMM2, FBP vs H2O, CBB staining. The data set is classed as binding. Put shortly:
as §1

In data set [3] the test system is recombinant human PRPS1. The data set is described as above. The data set is classed as binding. To be noted: recombinant human PRPS1, FBP vs H2O, CBB staining. Put shortly: as §1
Data set [4] concerns the target T2, PGM1 (Homo sapiens, UniProt P36871).
T2 sequence (P36871 1-580 isoform P36871-2): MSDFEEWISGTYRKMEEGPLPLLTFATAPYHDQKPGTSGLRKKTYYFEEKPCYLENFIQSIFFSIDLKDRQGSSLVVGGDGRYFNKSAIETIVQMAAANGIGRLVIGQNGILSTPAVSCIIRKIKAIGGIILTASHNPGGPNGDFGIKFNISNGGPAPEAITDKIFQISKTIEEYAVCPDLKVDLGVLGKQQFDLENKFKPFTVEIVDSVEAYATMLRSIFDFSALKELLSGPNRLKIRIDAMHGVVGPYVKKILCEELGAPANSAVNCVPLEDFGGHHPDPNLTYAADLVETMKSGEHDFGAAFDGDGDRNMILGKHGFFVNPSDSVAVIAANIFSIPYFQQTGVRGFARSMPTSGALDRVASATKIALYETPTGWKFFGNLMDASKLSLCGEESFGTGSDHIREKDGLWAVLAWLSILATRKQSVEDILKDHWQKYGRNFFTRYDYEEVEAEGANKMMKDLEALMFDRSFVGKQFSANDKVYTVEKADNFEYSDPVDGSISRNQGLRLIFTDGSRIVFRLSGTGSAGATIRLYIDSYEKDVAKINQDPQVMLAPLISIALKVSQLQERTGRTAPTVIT
Described as above. The conditions noted are these: recombinant human PGM1, FBP vs H2O, CBB staining. In kind it is binding. The procedure, abridged:
as §1

The test system of data set [5] is recombinant human RAN. The data set is described as above. In kind it is binding. To be noted: FBP vs H2O, CBB staining. The procedure, abridged:
as §1

Data set [6] concerns the target recombinant human HDAC2 (Homo sapiens, UniProt Q92769). Described as above. The data set is classed as binding. To be noted: recombinant human HDAC2, FBP vs H2O, CBB staining. The procedure, abridged: as §1
In data set [7] the target is recombinant human OXSR1 (Homo sapiens, UniProt O95747). Described as above. The data set is classed as binding. To be noted: recombinant human OXSR1, FBP vs H2O, CBB staining. Put shortly: as §1
Data set [8] deals with T3, recombinant PGAM1 (Homo sapiens, UniProt P18669). The data set is described as follows: PGAM1 enzyme activity assay. The data set is classed as biochemical. The conditions noted are these: for effect on PGAM1 enzymatic activity: PGAM1 enzymatic assay.
Data set [9] deals with T4, PGAM1-H11A (Homo sapiens, UniProt P18669, H11A).
T4 sequence (P18669 1-254 H11A): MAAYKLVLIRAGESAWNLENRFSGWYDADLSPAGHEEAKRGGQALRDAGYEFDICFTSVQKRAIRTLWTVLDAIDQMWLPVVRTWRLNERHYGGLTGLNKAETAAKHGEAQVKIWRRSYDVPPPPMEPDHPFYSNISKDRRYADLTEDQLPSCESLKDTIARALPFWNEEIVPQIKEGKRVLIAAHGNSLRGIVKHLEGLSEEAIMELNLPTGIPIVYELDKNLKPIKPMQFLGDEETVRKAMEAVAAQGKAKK
The data set can be described thus: PGAM1 enzyme activity assay, H11A mutant. The data set is classed as biochemical.

Data set [10] deals with T2, PGM1. The data set can be described thus: PGM1 enzyme activity assay. In kind it is biochemical.
The target in data set [11] is T1, PMM2. The data set can be described thus: PMM2 enzyme activity assay. The data set is classed as biochemical.
Data set [12] addresses T3, recombinant PGAM1. The data set is described as follows: Microscale thermophoresis. The data set is classed as binding. Put shortly: (§2)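 Purified protein was labelled on lysines with a RED-NHS dye. It was mixed with test compound in 50 mM Tris-HCl pH 7.5, 100 mM NaCl, 0.05% Tween-20 and incubated 30 min at room temperature in the dark. The mix was loaded into capillaries for microscale thermophoresis on a Monolith NT.115.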
In general terms: Microscale thermophoresis detects binding through changes in fluorescence in a small temperature gradient.

In data set [13] the target is T2, PGM1. The data set can be described thus: Microscale thermophoresis. The data set is classed as binding. The procedure, abridged: as §2
Data set [14] has as its target T1, PMM2. The data set can be described thus: Microscale thermophoresis. In kind it is binding. The procedure, abridged:
as §2

Data set [15] deals with T3, recombinant PGAM1. The data set can be described thus: Histidine phosphorylation of recombinant PGAM1. The conditions noted are these: for PGAM1 phosphorylation / 3-pHis modification: immunoblotting and Phos-tag SDS-PAGE. In kind it is biochemical. The procedure, abridged: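 Recombinant human PGAM1 was incubated with test compound. It was then analysed by Phos-tag SDS-PAGE or by immunoblotting with monoclonal antibodies specific for N3-phosphohistidine (3-pHis) and 1-phosphohistidine (1-pHis).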
On the technique in general: A western blot detects proteins with antibodies after separation by electrophoresis.

Data set [16] deals with Flag-tagged PGAM1 in HEK293T cells (Homo sapiens, UniProt P18669). In kind it is cell-based. The conditions noted are these: 30 min, glucose-free medium.
Data set [17] has as its system HepG2 cells. The data set is described as follows: LC-MS/MS quantification of intracellular FBP concentrations. In kind it is cell-based, human. To be noted: HepG2 cells treated with 10 mM FBP, 30 min. Put shortly:
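HepG2 cells (2 × 10^6/well, triplicates) were allowed to adhere overnight. They were treated 0.5 h with 10 mM test compound or H2O in 5 mM or 25 mM glucose medium. After PBS washes, cells were extracted in cold 80% MeOH containing 13C6-labelled internal standard (0.1 µg/mL), centrifuged and dried. Extracts were run by HILIC (BEH Amide) LC-MS/MS in negative mode, 10 mM NH4HCO3/MeCN.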

In data set [18] the test system is HepG2 cells. The data set can be described thus: LC-MS/MS detection of 3-PG and 2-PG. In kind it is cell-based, human. The conditions noted are these: 10 mM FBP, 30 min. The procedure, abridged: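 HepG2 cells (2 × 10^6/well, triplicates) were treated with 10 mM test compound for 0.5 h in 5 mM glucose, or H2O as control. Cells were extracted in cold 80% MeOH and analysed by HILIC LC-MS/MS in negative mode. The 3-PG and 2-PG fraction came from the m/z 97/(79 + 97) fragment ratio against standard-mixture curves. Values were scaled to the WT total mono-PG concentration.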

For data set [19], the system named is sgCTRL HepG2 cells. The data set can be described thus: Lactate production, sgCTRL HepG2 cells. In kind it is cell-based, human. To be noted: FBP 10 mM, 30 min. Put shortly:
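HepG2 cells were cultured overnight in 96 wells, then treated with H2O or 10 mM test compound for 0.5 h, or with H2O or 1 mM derivative for 24 h. Lactate in the culture medium was measured with a lactate assay kit.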

The subject of data set [20] is sgCTRL HepG2 cells. The data set can be described thus: Glucose consumption, sgCTRL HepG2 cells. The data set is classed as cell-based, human. To be noted: FBP 10 mM, 30 min. The procedure, abridged:
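HepG2 cells were cultured overnight in 96 wells, then treated with H2O or 10 mM test compound for 0.5 h, or with H2O or 1 mM derivative for 24 h. Glucose consumption from the culture medium was measured with a glucose oxidase kit.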

Data set [21] concerns HepG2 cells. The data set can be described thus: Cell viability / proliferation assay. In kind it is cell-based, human. The conditions noted are these: sgCTRL HepG2, FBP 10 mM, 24 h, glucose-free medium. Put shortly:
(§3)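 HepG2 cells (5000/well) were allowed to adhere overnight. They were exposed 24 h to a dilution series of test compound in glucose-free or 5 mM glucose medium, or to derivatives in 25 mM glucose medium for 24 h or 48 h. Viability was read by CCK8 colorimetry. PGAM1-knockout cells were made with a LentiCRISPR v2 sgRNA (HEK293T-packaged lentivirus, polybrene 10 µg/mL for 24 h) and selected with puromycin.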

Data set [22] has as its system sgPGAM1 HepG2 cells. The data set can be described thus: Cell viability / proliferation assay. In kind it is cell-based, human. The conditions noted are these: sgPGAM1 HepG2, FBP 10 mM, 24 h, glucose-free medium. Put shortly:
as §3

T3 sequence (P18669 whole entry): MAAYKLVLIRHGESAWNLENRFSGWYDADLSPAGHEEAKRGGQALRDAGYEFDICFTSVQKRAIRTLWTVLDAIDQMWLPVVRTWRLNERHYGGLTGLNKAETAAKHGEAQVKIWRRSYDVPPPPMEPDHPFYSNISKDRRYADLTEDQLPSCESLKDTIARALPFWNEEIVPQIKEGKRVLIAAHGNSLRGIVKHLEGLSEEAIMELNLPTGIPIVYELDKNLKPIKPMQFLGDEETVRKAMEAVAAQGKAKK
Flag-tagged PGAM1 in HEK293T cells, sequence (P18669 whole entry): as above
recombinant human OXSR1, sequence (O95747 whole entry): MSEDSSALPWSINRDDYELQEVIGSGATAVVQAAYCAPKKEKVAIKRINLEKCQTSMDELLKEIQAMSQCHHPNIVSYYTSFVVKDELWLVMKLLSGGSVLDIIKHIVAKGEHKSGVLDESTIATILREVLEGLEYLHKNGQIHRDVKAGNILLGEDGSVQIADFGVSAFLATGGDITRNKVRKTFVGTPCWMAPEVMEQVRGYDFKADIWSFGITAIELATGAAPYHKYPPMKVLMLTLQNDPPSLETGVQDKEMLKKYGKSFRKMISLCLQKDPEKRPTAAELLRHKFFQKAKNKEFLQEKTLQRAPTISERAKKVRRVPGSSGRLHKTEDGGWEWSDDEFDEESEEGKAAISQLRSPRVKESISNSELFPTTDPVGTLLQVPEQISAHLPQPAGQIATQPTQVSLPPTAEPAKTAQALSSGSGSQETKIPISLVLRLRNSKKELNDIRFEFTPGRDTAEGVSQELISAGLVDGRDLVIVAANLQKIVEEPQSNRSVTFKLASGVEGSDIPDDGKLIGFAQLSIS
recombinant human HDAC2, sequence (Q92769 whole entry): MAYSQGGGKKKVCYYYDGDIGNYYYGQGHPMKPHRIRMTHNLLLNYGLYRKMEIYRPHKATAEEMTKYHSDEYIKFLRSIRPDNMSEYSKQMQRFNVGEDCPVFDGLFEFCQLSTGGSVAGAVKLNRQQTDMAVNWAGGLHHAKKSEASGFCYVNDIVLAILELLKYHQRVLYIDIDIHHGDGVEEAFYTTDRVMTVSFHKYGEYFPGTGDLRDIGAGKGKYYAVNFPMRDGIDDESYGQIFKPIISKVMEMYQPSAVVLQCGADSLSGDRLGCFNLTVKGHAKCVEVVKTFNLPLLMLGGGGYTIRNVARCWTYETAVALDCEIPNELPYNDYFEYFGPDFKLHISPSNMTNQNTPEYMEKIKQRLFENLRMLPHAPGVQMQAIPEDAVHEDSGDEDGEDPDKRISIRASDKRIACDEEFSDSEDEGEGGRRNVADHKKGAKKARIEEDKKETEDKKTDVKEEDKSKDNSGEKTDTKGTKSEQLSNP
recombinant human GAPDH, sequence (P04406 43-335): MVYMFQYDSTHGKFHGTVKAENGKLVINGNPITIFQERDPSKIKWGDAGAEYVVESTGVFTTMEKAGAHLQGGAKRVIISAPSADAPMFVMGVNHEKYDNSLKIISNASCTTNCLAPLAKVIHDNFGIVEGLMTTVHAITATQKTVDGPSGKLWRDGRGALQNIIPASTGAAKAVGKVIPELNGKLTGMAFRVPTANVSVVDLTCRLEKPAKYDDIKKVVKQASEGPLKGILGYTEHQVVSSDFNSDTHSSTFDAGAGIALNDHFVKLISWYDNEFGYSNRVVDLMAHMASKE

As usually defined, the pEC50 is −log10 of the EC50, conventionally taken in molar units. Broadly, the pIC50 is −log10 of the IC50, conventionally taken in molar units. Read a low pIC50 as a high IC50. The pKd is −log10 of the Kd, conventionally taken in molar units. For the compound `O=C(COP(=O)(O)O)[C@@H](O)[C@H](O)[C@H](O)COP(=O)(O)O` [FBP, fructose-1,6-bisphosphate], the “thermal stability of recombinant protein” value in data set [1] was “increased”; in data set [2], “increased”; in [3], “increased”; in [4], “increased”; in data set [5], “reduced”; in data set [6], “reduced”. Besides, the “thermal stability of recombinant protein” value in data set [7] is “reduced”. In addition, in [8], the negative-log EC50 (pEC50) is 3.32. Further, the “effect on PGAM1 enzymatic activity” value in data set [8] was “could activate the enzyme”. Besides, the “activation effect towards PGAM1-H11A mutant” value in data set [9] was “lost its activation effect”. Besides, the pIC50 in data set [10] was 2.55; in data set [11], 2.10. The pKd is 3.78 in data set [12], 3.63 in [13] and 3.61 in data set [14]. In addition, the “concentration able to phosphorylate PGAM1” value in [15] (concentration-dependent immunoblotting, recombinant PGAM1) is on record as 1 mM. The “PGAM1 phosphorylation / 3-pHis modification” value in [15] (recombinant PGAM1) was “act as a phosphate donor to form 3-pHis modification”. In data set [15] (time-dependent PGAM1 histidine phosphorylation), the “time after which 3-pHis modification decayed” value is given as over 4 h. For the same compound, the “histidine phosphorylation of Flag-tagged PGAM1 in living cells” value in data set [16] was “Dose-dependent histidine phosphorylation”. Further, in [17], the “intracellular FBP concentration after exogenous treatment” value turned out to be 1.435 ± 0.062 mM. Moreover, in data set [18], the 2-PG/3-PG ratio result is listed as “significant increased”. In data set [19], the lactate production entry is reported as “significant increases”. Further, the glucose consumption result in data set [20] is recorded as “significant increases”. In addition, the cell proliferation entry in data set [21] is on record as “significantly upregulated”. In data set [22], the “effect on cell proliferation in PGAM1-knockout cells” value is listed as “abolished”.
Take `O=P(O)(O)O[C@H]1O[C@H](CO)[C@@H](O)[C@H](O)[C@H]1O` [G1P, α-D-glucose-1-phosphate]: the “effect on PGAM1 enzymatic activity” value in [8] was “did not regulate the enzymatic activity”.
For `C=C(OP(=O)(O)O)C(=O)O` [PEP, phosphoenolpyruvate, reference compound], the “PGAM1 phosphorylation / 3-pHis modification” value in [15] (recombinant PGAM1) is reported as “weak phosphorylation”.
As for D-glucose-6-phosphate [G6P], the “effect on PGAM1 enzymatic activity” value in data set [8] is listed as “did not regulate the enzymatic activity”.
In the case of D-mannose-6-phosphate [M6P], in data set [8], the “effect on PGAM1 enzymatic activity” value is given as “did not regulate the enzymatic activity”.
In the case of fructose-1-phosphate [F1P], in data set [8], the “effect on PGAM1 enzymatic activity” value is “did not regulate the enzymatic activity”.
For fructose-6-phosphate [F6P], the “effect on PGAM1 enzymatic activity” value in data set [8] was “did not regulate the enzymatic activity”.
